Among the data in ChEMBL document CHEMBL1781932 (J Med Chem, 2011) are MIC values, retold here.

The term MIC denotes the lowest concentration that inhibits growth of the organism. Read a low MIC as inhibition by little substance.

Structures are written as SMILES. In brackets after ≈: the same amount, converted by molar mass.

Common to all, as to format: functional
Test [1] has as its system Staphylococcus aureus. Put plainly: Antimicrobial activity against tetracycline-susceptible Staphylococcus aureus isolate 101 by CLSI dilution method.
The test system of test [2] is Staphylococcus aureus. The test is described as follows: Antimicrobial activity against methicillin-, tetracycline-resistant Staphylococcus aureus isolate 161 harboring tetM gene by CLSI dilution method.
For test [3], the system named is Staphylococcus aureus. The test is described as follows: Antimicrobial activity against tetracycline-resistant Staphylococcus aureus isolate 158 harboring tetK gene by CLSI dilution method.
The subject of test [4] is Enterococcus faecalis. Put plainly: Antimicrobial activity against tetracycline-susceptible Enterococcus faecalis isolate 103 by CLSI dilution method. In outline: (§1)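 Broth microdilution per CLSI in fresh cation-adjusted Mueller Hinton broth, kept at 4 °C before testing, with defibrinated horse blood added as appropriate. Strains were from ATCC. MIC in µg/mL. Runs were accepted when comparator antibiotics against ATCC quality-control strains fell within recommended ranges.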

The test system of test [5] is Streptococcus pneumoniae. The test is described as follows: Antimicrobial activity against tetracycline-susceptible Streptococcus pneumoniae isolate 106 by CLSI dilution method. The method, boiled down:
as §1

For test [6], the system named is Escherichia coli. Put plainly: Antimicrobial activity against tetracycline-susceptible Escherichia coli isolate 107 by CLSI dilution method. The method, boiled down:
as §1

In test [7] the test system is Escherichia coli. The test is described as follows: Antimicrobial activity against tetracycline-resistant Escherichia coli isolate 155 harboring tetA gene by CLSI dilution method.
The next test relates to Acinetobacter baumannii. The test is described as follows: Antimicrobial activity against tetracycline-susceptible Acinetobacter baumannii isolate 110 by CLSI dilution method. The method, boiled down: as §1
Another test deals with Pseudomonas aeruginosa. The test is described as follows: Antimicrobial activity against tetracycline-susceptible Pseudomonas aeruginosa isolate 111 by CLSI dilution method. The method, boiled down:
as §1

The next test relates to Enterobacter cloacae. The test is described as follows: Antimicrobial activity against tetracycline-susceptible Enterobacter cloacae isolate 108 by CLSI dilution method. The method, boiled down: as §1
Test [8] deals with Klebsiella pneumoniae. Put plainly: Antimicrobial activity against tetracycline-susceptible Klebsiella pneumoniae isolate 109 by CLSI dilution method. In outline: as §1
Test [9] deals with Klebsiella pneumoniae. The test is described as follows: Antimicrobial activity against tetracycline-resistant Klebsiella pneumoniae isolate 153 harboring tetA gene by CLSI dilution method.
Test [10] has as its system Enterococcus faecalis. The test is described as follows: Antimicrobial activity against tetracycline-resistant Enterococcus faecalis isolate 159 harboring […] gene by CLSI dilution method.
The test system of test [11] is Streptococcus pneumoniae. Put plainly: Antimicrobial activity against tetracycline-resistant Streptococcus pneumoniae isolate 160 harboring tetM gene by CLSI dilution method.

In the case of `CN(C)[C@@H]1C(O)=C(C(N)=O)C(=O)[C@@]2(O)C(O)=C3C(=O)c4c(cc5c(N)cccc5c4O)C[C@H]3C[C@@H]12`, the MIC is 2 µg/mL (≈ 4.17 µM) in the test with Staphylococcus aureus [1]; 4 µg/mL (≈ 8.34 µM) in the test with Staphylococcus aureus [2]; 2 µg/mL (≈ 4.17 µM) against Staphylococcus aureus [3]; 4 µg/mL (≈ 8.34 µM) in the test with Enterococcus faecalis [4]; 2 µg/mL (≈ 4.17 µM) with Streptococcus pneumoniae [5]; over 32 µg/mL against Escherichia coli [6]. For the same molecule, the minimal inhibitory concentration (MIC) in the test with Escherichia coli [7] was over 32 µg/mL; in the test with Acinetobacter baumannii, 8 µg/mL (≈ 16.7 µM); against Pseudomonas aeruginosa it was over 32 µg/mL; in the test with Enterobacter cloacae, over 32 µg/mL; with Klebsiella pneumoniae [8] it was over 32 µg/mL; in the test with Klebsiella pneumoniae [9] it was over 32 µg/mL.

As to `COc1cccc2c(O)c3c(cc12)C[C@H]1C[C@H]2[C@H](N(C)C)C(O)=C(C(N)=O)C(=O)[C@@]2(O)C(O)=C1C3=O`, the minimal inhibitory concentration (MIC) against Staphylococcus aureus [2] is 0.5 µg/mL (≈ 1.01 µM); against Enterococcus faecalis [4], 0.5 µg/mL (≈ 1.01 µM); in the test on Enterococcus faecalis [10] it was 1 µg/mL (≈ 2.02 µM); with Streptococcus pneumoniae [5], 2 µg/mL (≈ 4.04 µM); in the test on Streptococcus pneumoniae [11], 4 µg/mL (≈ 8.09 µM); in the test with Escherichia coli [6], over 32 µg/mL. For the same molecule, the minimum inhibitory concentration (MIC) against Escherichia coli [7] was over 32 µg/mL; against Acinetobacter baumannii it was 32 µg/mL (≈ 64.7 µM); in the test on Pseudomonas aeruginosa, over 32 µg/mL; with Enterobacter cloacae it was over 32 µg/mL; in the test on Klebsiella pneumoniae [8], over 32 µg/mL; against Klebsiella pneumoniae [9], over 32 µg/mL.

In the case of `CN(C)[C@@H]1C(O)=C(C(N)=O)C(=O)[C@@]2(O)C(O)=C3C(=O)c4c(cc5ccc(CN6CCC6)cc5c4O)C[C@H]3C[C@@H]12`, the minimum inhibitory concentration (MIC) against Staphylococcus aureus [1] was 0.5 µg/mL (≈ 0.937 µM); against Staphylococcus aureus [2], 2 µg/mL (≈ 3.75 µM); in the test with Staphylococcus aureus [3], 0.5 µg/mL (≈ 0.937 µM); against Enterococcus faecalis [4], 0.5 µg/mL (≈ 0.937 µM); against Enterococcus faecalis [10], 4 µg/mL (≈ 7.5 µM); against Streptococcus pneumoniae [5] it was 0.125 µg/mL (≈ 0.234 µM). Further, the MIC in the test on Streptococcus pneumoniae [11] was found to be 0.25 µg/mL (≈ 0.469 µM); in the test on Escherichia coli [6] it was 1 µg/mL (≈ 1.87 µM); in the test with Escherichia coli [7], 8 µg/mL (≈ 15 µM); against Pseudomonas aeruginosa it was 32 µg/mL (≈ 60 µM); against Klebsiella pneumoniae [8], 4 µg/mL (≈ 7.5 µM); against Klebsiella pneumoniae [9], 8 µg/mL (≈ 15 µM).

`CN(C)CCOc1c2c(c(O)c3cc(CN4CCC4)ccc13)C(=O)C1=C(O)[C@]3(O)C(=O)C(C(N)=O)=C(O)[C@@H](N(C)C)[C@@H]3C[C@@H]1C2`: the minimal inhibitory concentration (MIC) was 4 µg/mL (≈ 6.44 µM) in the test on Staphylococcus aureus [1]; 8 µg/mL (≈ 12.9 µM) against Staphylococcus aureus [2]; 4 µg/mL (≈ 6.44 µM) with Staphylococcus aureus [3]; 8 µg/mL (≈ 12.9 µM) in the test with Enterococcus faecalis [4]; 1 µg/mL (≈ 1.61 µM) against Streptococcus pneumoniae [5]; 2 µg/mL (≈ 3.22 µM) against Streptococcus pneumoniae [11]. Besides, the minimum inhibitory concentration (MIC) against Escherichia coli [6] is 8 µg/mL (≈ 12.9 µM); with Escherichia coli [7], over 32 µg/mL; in the test on Acinetobacter baumannii, over 32 µg/mL; with Pseudomonas aeruginosa, over 32 µg/mL; against Enterobacter cloacae it was 16 µg/mL (≈ 25.8 µM); in the test on Klebsiella pneumoniae [8], 32 µg/mL (≈ 51.6 µM). Besides, in the test with Klebsiella pneumoniae [9], the MIC is over 32 µg/mL.

As for `CCCNc1c2c(c(O)c3cc(CN4CCC4)ccc13)C(=O)C1=C(O)[C@]3(O)C(=O)C(C(N)=O)=C(O)[C@@H](N(C)C)[C@@H]3C[C@@H]1C2`, the MIC in the test on Staphylococcus aureus [1] was found to be 4 µg/mL (≈ 6.77 µM); against Staphylococcus aureus [3] it was 4 µg/mL (≈ 6.77 µM); against Enterococcus faecalis [4], 4 µg/mL (≈ 6.77 µM); with Enterococcus faecalis [10], 16 µg/mL (≈ 27.1 µM); against Streptococcus pneumoniae [5], 0.5 µg/mL (≈ 0.846 µM); in the test with Streptococcus pneumoniae [11], 2 µg/mL (≈ 3.39 µM). The minimal inhibitory concentration (MIC) against Escherichia coli [6] was 16 µg/mL (≈ 27.1 µM); against Escherichia coli [7] it was over 32 µg/mL; against Acinetobacter baumannii, 16 µg/mL (≈ 27.1 µM); against Pseudomonas aeruginosa, over 32 µg/mL; with Enterobacter cloacae, over 32 µg/mL; in the test on Klebsiella pneumoniae [8], 32 µg/mL (≈ 54.2 µM). In addition, the MIC against Klebsiella pneumoniae [9] is over 32 µg/mL.

Turning to `CCCN(CCC)c1c2c(c(O)c3cc(CN4CCC4)ccc13)C(=O)C1=C(O)[C@]3(O)C(=O)C(C(N)=O)=C(O)[C@@H](N(C)C)[C@@H]3C[C@@H]1C2`, the minimal inhibitory concentration (MIC) with Staphylococcus aureus [1] worked out at 0.5 µg/mL (≈ 0.79 µM); against Staphylococcus aureus [3], 0.5 µg/mL (≈ 0.79 µM); with Enterococcus faecalis [4], 0.5 µg/mL (≈ 0.79 µM); against Enterococcus faecalis [10] it was 4 µg/mL (≈ 6.32 µM); in the test with Streptococcus pneumoniae [5], 0.125 µg/mL (≈ 0.198 µM); in the test on Streptococcus pneumoniae [11] it was 0.5 µg/mL (≈ 0.79 µM). Moreover, the minimum inhibitory concentration (MIC) with Escherichia coli [6] was 32 µg/mL (≈ 50.6 µM); in the test on Escherichia coli [7], over 32 µg/mL; against Acinetobacter baumannii it was 8 µg/mL (≈ 12.6 µM); with Pseudomonas aeruginosa, over 32 µg/mL; with Enterobacter cloacae, over 32 µg/mL; in the test on Klebsiella pneumoniae [8], over 32 µg/mL. Further, the minimal inhibitory concentration (MIC) with Klebsiella pneumoniae [9] is over 32 µg/mL.

For the molecule `CN(C)[C@@H]1C(O)=C(C(N)=O)C(=O)[C@@]2(O)C(O)=C3C(=O)c4c(cc5ccc(CN6CCCC6)cc5c4O)C[C@H]3C[C@@H]12`, the MIC against Staphylococcus aureus [1] was 0.5 µg/mL (≈ 0.913 µM); in the test on Staphylococcus aureus [2], 2 µg/mL (≈ 3.65 µM); against Staphylococcus aureus [3] it was 0.25 µg/mL (≈ 0.457 µM); against Enterococcus faecalis [4], 0.25 µg/mL (≈ 0.457 µM); in the test on Enterococcus faecalis [10], 2 µg/mL (≈ 3.65 µM); against Streptococcus pneumoniae [5], 0.0625 µg/mL (≈ 0.114 µM). Moreover, the minimum inhibitory concentration (MIC) in the test with Streptococcus pneumoniae [11] was 0.125 µg/mL (≈ 0.228 µM); against Escherichia coli [6], 1 µg/mL (≈ 1.83 µM); against Acinetobacter baumannii, 1 µg/mL (≈ 1.83 µM); in the test with Pseudomonas aeruginosa, over 32 µg/mL; in the test with Enterobacter cloacae, 4 µg/mL (≈ 7.3 µM); with Klebsiella pneumoniae [9], 4 µg/mL (≈ 7.3 µM).

Take `CN(C)c1ccc(O)c2c1C[C@H]1C[C@H]3[C@H](N(C)C)C(O)=C(C(N)=O)C(=O)[C@@]3(O)C(O)=C1C2=O` [MINOCYCLINE]: the minimal inhibitory concentration (MIC) in the test with Staphylococcus aureus [1] was 0.0625 µg/mL (≈ 0.137 µM); against Staphylococcus aureus [2] it was 8 µg/mL (≈ 17.5 µM); in the test on Staphylococcus aureus [3], 0.0313 µg/mL (≈ 0.0684 µM); against Enterococcus faecalis [10], 16 µg/mL (≈ 35 µM); against Streptococcus pneumoniae [5] it was under 0.0156 µg/mL; in the test with Streptococcus pneumoniae [11], 2 µg/mL (≈ 4.37 µM). In addition, the MIC worked out at 0.5 µg/mL (≈ 1.09 µM) against Escherichia coli [6]; 8 µg/mL (≈ 17.5 µM) against Escherichia coli [7]; 0.0625 µg/mL (≈ 0.137 µM) against Acinetobacter baumannii; 16 µg/mL (≈ 35 µM) in the test on Pseudomonas aeruginosa; 2 µg/mL (≈ 4.37 µM) in the test with Enterobacter cloacae; 8 µg/mL (≈ 17.5 µM) in the test with Klebsiella pneumoniae [9].
